High-throughput results from PubChem.
In the library only some 3.3% were active in any assay of this set; here they are far more common.
PRMT1 FP inh: blocks human protein arginine methyltransferase 1. Q99873. recombinant PRMT1, activity-based probe fluorescence polarization. inhibition, % at 2.79 µM. hit rate 1.3% among 370,000. AID 652257;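 active = inhibition above about 21% made by adding two undisclosed values, limit read from the data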
SIAE primary: human SIAE inhibition, primary screen; hit rate 0.69% among 370,000; Q9HAT2; inhibition, % at 9.66 µM; SIAE FP-Rh probe binding, fluorescence polarization;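 active = inhibition above a cutoff: mean of compounds within the control limits plus 3 SD of those, cut at about 17% in these data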;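 note: 0% = plate median of compound wells and 100% = probe without SIAE protein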
UHRF1 MBD2 ctr: human UHRF1 methylated DNA binding inhibitors; AID 687016; hit rate 0.75% among 370,000; UHRF1 binding to methylated oligo, TR-FRET; inhibition, % at 4.4 µM; Q96T88; in the data active = inhibition above about 21%;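 note: UHRF1 SRA domain binding a hemimethylated CpG hairpin DNA probe; 0% = median of test compound wells and 100% = reference inhibitor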
TDP2 absorb: TDP2 (human) inhibition, absorbance primary screen; O95551; recombinant TDP2, T5PNP hydrolysis, p-nitrophenol absorbance 415 nm; inhibition, % at 12.8 µM; hit rate 0.34% among 370,000;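 active = inhibition above the mean of all tested compounds plus 3 SD, set per campaign, cut at about 25% in these data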;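 note: 0% = DMSO with enzyme and 100% = buffer with substrate but no TDP2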
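System: recombinant human TDP2 / Amount: 120 nM TDP2 per well / Also added: 5 mM T5PNP chromogenic substrate / Doses: 12.8 µM single point, 1% DMSO / Incubation: 2 h at 37 °C / Detection: p-Nitrophenol epi absorbance / Evaluation: % inhibition relative to enzyme-containing and enzyme-free wells / Repeats: singlicate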
MBD2 inh: inhibitors of human MBD2 binding to methylated oligonucleotide; TR-FRET; AID 686964; hit rate 0.31% among 370,000; inhibition, % at 4.4 µM; Q9UBB5; in the data active = inhibition above about 13%
Target sequence (Q9UBB5 whole entry, looked up): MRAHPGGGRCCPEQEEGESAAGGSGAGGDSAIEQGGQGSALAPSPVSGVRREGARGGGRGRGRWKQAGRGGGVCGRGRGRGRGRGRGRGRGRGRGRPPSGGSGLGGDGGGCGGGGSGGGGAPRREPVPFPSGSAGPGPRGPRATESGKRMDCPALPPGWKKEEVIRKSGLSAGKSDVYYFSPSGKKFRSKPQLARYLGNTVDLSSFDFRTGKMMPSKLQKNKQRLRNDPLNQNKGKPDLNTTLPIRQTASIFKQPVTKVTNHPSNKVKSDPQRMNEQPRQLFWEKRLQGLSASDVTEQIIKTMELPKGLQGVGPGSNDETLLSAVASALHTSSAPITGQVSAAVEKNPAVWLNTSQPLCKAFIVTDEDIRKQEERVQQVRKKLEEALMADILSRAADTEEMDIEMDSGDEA
LEDGF integ inh: blocks HIV-1 LEDGF/p75-dependent DNA integration | inhibition, % at 3.7 µM | TR-FRET IN-LEDGF/p75 DNA integration, Eu/Cy5 | hit rate 0.64% among 370,000 | AID 743269;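 active = inhibition above the screen-wide mean plus 3 SD, cut at about 13% in these data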;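 note: signal is the Cy5 over europium emission ratio at 671 and 618 nm; 0% = plate median of compound wells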
PRMT1 inh conf: confirmation of human PRMT1 inhibitors | shares compounds with PRMT1 FP inh | recombinant His-PRMT1, activity-based probe fluorescence polarization | inhibition, % at 2.79 µM | hit rate 42% among 3,300;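 active = mean inhibition across replicates above the hit cutoff derived for the earlier primary screen, cut at about 22% in these data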
Active calls of the source: *; · = no result given.

SMILES	PRMT1 FP inh	SIAE primary	UHRF1 MBD2 ctr	TDP2 absorb	MBD2 inh	LEDGF integ inh	PRMT1 inh conf
COc1ccc(-c2nc(-c3ccccc3)c(-c3cc([N+](=O)[O-])ccc3C)[nH]2)cc1OC	-3	3	7	4	-4	2	·
CC/C(=C/c1sc2ccc(C)cc2[n+]1CCCS(=O)(=O)[O-])SC	39*	2	2	7	3	-3	23*
CNc1ccc(S(=O)(=O)NCC(=O)OC(C)C(=O)N(C)Cc2ccccc2)cc1[N+](=O)[O-] (stereo not given)	-2	10	-4	3	-3	0	·
CN1C(=O)c2cc(NC(=O)Nc3ccccc3)ccc2OC[C@H]2O[C@@H](CC(=O)NCc3ccc(-c4ccccc4)cc3)CC[C@@H]21	4	-13	6	11	10	3	·
O=C(CSC1=NCCS1)NC(c1ccccc1)c1ccccc1	58*	-3	-1	5	1	-2	66*
CCOC(=O)c1c(C)oc2c1C(=O)c1ccccc1C2=O	-1	-1	3	-6	-1	1	·
Cc1ccccc1CN1CCCCC(NC(=O)c2cccc([N+](=O)[O-])c2)C1=O (stereo not given)	-2	-1	1	9	7	6	·
O=C1CCN(Cc2ccccc2)C(=O)N1	0	-5	2	5	2	-4	·
CN1CCN(C(=O)c2sc(=S)n(-c3ccccc3)c2N)CC1	76*	2	-4	3	2	0	79*
C#CCOCCOCCOCCNc1nc(N2CCOCC2)nc(N2CCN(C(=O)[C@H](CCC(=O)O)n3cc(C(N)CO)nn3)CC2)n1 (stereo not given in full)	4	-2	9	-1	3	1	·
NC(=O)c1c(N)[nH]c(C(=O)c2ccccc2)c1-c1cccc2ccccc12	-1	10	-3	-8	-4	-2	·
O=C(O)/C=C/C(=O)Nc1ccccc1-c1ccccc1	30*	-3	-3	11	-2	2	-2
Cc1ccc(-c2nn(-c3ccccc3)cc2/C=C/C(=O)O)o1	31*	-1	2	16	-2	0	0
O=C(CN1C(=O)/C(=C/c2ccco2)SC1=S)Nc1ccc(O)c(C(=O)O)c1	50*	-8	58*	4	7	47*	31*
O=C(Nc1nncs1)c1cc(-c2ccco2)nc2ccccc12	36*	-4	-1	7	-4	12	9
COC(=O)c1ccc(N2C(=O)CC(SCC(=O)Nc3ccc(OC)cc3)C2=O)cc1 (stereo not given)	53*	2	3	-8	-3	-1	49*
Cc1ccc(C(=O)CNc2cccc([N+](=O)[O-])c2)cc1	0	-2	-1	-7	0	-1	·
COc1ccc(OCCC(=O)OCC(=O)NCc2ccco2)cc1	2	0	6	-6	5	6	·
O=C(Nc1ccccc1)C(=O)Nc1ccccn1	-1	4	-1	-5	-4	3	·
COc1cc(N=c2ssnc2Cl)c(OC)cc1Cl	94*	16	-18	0	-6	0	91*
Cc1ncoc1C(=O)Nc1ncc([N+](=O)[O-])s1	39*	-16	0	-6	-6	3	2
COc1cccc(OC)c1C(=O)Nc1ccc(N2CCN(C(=O)c3cccs3)CC2)cc1	-5	7	1	16	-3	2	·
O=[N+]([O-])c1ccc(Cl)c(C2Nc3cccc4cccc(c34)N2)c1	53*	8	6	-11	-8	2	26*
COC1=CC(=O)C=C(OC)C1=O	56*	-4	-7	-1	-3	-2	54*
CC(=O)c1ccc(NC(=O)COC(=O)c2ccccc2Sc2ccccc2C#N)cc1	-1	-10	-2	-4	-3	-3	·
SMILES	PRMT1 FP inh	SIAE primary	UHRF1 MBD2 ctr	TDP2 absorb	MBD2 inh	LEDGF integ inh	PRMT1 inh conf
CCOC(=O)[C@@]12CN(C(=O)OC(C)(C)C)CC=C1N(Cc1ccc(OC)cc1)C(=O)[C@H]2CC(=O)NCC1CCCCC1	1	1	-1	3	2	-1	·
COC(=O)[C@H]1C[C@@]2(N3CCCC3)c3ccccc3N(C(=O)OC(C)(C)C)[C@H]2N1C(=O)OC(C)(C)C	1	-5	1	2	-6	-2	·
N#CC(C#N)=C1C=CC=CN1/C(=C\c1ccccc1Cl)C(=O)c1ccccc1	29*	5	-2	11	1	-5	32*
CCc1ccc(OCC(=O)Nc2nnc(-c3ccco3)s2)cc1	34*	9	-1	-10	5	-2	3
CC[n+]1c(C)sc2c(C)cc(C)cc21	46*	0	-2	-3	-1	-5	20
CN(C)C(=O)c1ccc(SC(=S)NCc2ccccc2)cc1	59*	-1	0	-7	-7	-1	69*
CCCC[C@H]1C2CC(OC(=O)NCCCC(=O)OCC)C(C2)[C@H]2CCCCN21 (stereo not given in full)	6	0	1	10	1	1	·
O=C(NCCc1c[nH]c2ccccc12)OCc1cn(Cc2c(F)cccc2F)nn1	-7	14	-1	-3	-5	1	·
COc1cccc(NC(=O)C2CC(=O)n3cnnc3S2)c1 (stereo not given)	79*	1	-1	0	-1	-6	61*
COC(=O)c1ccc(NC(=O)c2nc(S(=O)(=O)Cc3cccc(C)c3)ncc2Cl)cc1	52*	-4	-4	-3	-4	0	38*
CCOC(=S)SCc1cn2cccc(C)c2n1	57*	-5	5	-5	-1	-6	12
CC(CCc1ccco1)NC(=O)c1cc2c(-c3ccccc3F)nn(C)c2s1 (stereo not given)	47*	-29	4	-1	7	13	0
COc1ccccc1/C=N\NC(=O)c1cccc(S(=O)(=O)N(C)C)c1	3	3	-1	10	2	4	·
CC(=O)Nc1ccc(SCC(=O)NC(=O)c2ccc(S(=O)(=O)N(C)C)cc2)cc1	50*	14	-1	-7	4	-1	43*
CCN(CC)c1ccc(C=Nn2c(-c3cc(C)[nH]n3)n[nH]c2=S)cc1	4	7	-1	1	-2	-4	·
Cc1ccc2nc(N(CCCN(C)C)C(=O)c3ccc4ncsc4c3)sc2c1	28*	5	2	-1	3	-1	10
O=C(Cc1ccccc1)NNC(=O)c1cccs1	2	5	10	0	7	0	·
CN1c2ccccc2C2(C)CCCC3=Cc4cccc([N+](=O)[O-])c4OC312 (stereo not given)	-2	11	-1	9	1	-3	·
O=C(Nc1ccccc1)C1=C(c2ccccc2)S(=O)(=O)CCS1(=O)=O	47*	-3	-1	1	-5	2	56*
